An excerpt weighted towards active compounds, which were near 2.6% of everything screened.
SENP8 block-1 – inhibitors of human SENP8 protease; inhibition, % at 10 µM; purified SENP8, Z-RLRGG-aminoluciferin cleavage, luminescence; AID 2540; 330,000 tested, 1.2% active; in the data active means inhibition above about 50%
SENP1 inh – inhibitors of human SENP1 SUMO protease catalytic domain; recombinant SENP1 catalytic domain, CyPet-SUMO1-YPet FRET cleavage; 360,000 tested, 0.21% active; inhibition, % at 10 µM; Q9P0U3;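 active means inhibition at least 30% at 10 µM, raw YFP signal under a set limit, fluorescence ratio 0.5 to 1.5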
Target sequence (Q9P0U3 419-644 limits assumed): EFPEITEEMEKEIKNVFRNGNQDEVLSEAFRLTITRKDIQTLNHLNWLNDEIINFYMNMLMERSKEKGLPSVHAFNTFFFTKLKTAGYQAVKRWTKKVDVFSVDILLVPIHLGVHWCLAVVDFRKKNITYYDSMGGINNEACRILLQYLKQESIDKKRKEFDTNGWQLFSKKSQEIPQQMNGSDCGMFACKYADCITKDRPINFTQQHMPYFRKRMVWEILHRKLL
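Assay system: hSENP1 catalytic domain, recombinant. Amount: SENP1 enzyme, 20 pM final. Schedule: 50 min reaction, RT, dark. Technique: FRET, CFP and YFP emission. Control set: no-enzyme wells low, DMSO-plus-enzyme wells high control.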
Platelet DG rel – modulates dense granule release in human platelets; human platelet-rich plasma, SFLLRN dense granule ATP release, luminescence; inhibition, %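 (compounds screened at 7.5 µM in platelet-rich plasma)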; 300,000 tested, 0.22% active; AID 1663;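 active means mean replicate score, as percent of positive control, at or above 50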
SENP8 block-2 – SENP8 (human) protease inhibition; AID 602440; recombinant SENP8, Nedd8 substrate fluorescence; Q96LD8; inhibition, % at 20 µM; 360,000 tested, 0.64% active; in the data active means inhibition mostly above about 40%, no sharp cut-off; inactive means mostly below about 27%
SENP7 block – SENP7 protease inhibition. Q9BQF6. recombinant SENP7, Z-RLRGG-aminoluciferin luminescence, 40 min. inhibition, % at 5 µM. 330,000 tested, 1.5% active. AID 434973;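 active means inhibition above about 50% at the single test dose, limit read from the data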
Target sequence (Q9BQF6 706-1050 limits assumed): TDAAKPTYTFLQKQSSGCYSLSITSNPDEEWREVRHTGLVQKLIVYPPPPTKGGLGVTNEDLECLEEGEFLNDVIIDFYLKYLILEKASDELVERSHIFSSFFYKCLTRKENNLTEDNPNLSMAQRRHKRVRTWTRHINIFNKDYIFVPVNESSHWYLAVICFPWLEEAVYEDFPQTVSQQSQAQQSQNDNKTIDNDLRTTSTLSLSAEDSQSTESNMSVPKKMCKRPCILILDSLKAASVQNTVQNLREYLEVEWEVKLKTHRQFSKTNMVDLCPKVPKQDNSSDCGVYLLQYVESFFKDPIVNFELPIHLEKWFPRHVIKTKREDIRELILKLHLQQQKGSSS
SENP6 inh – blocks the human protease SENP6. Recombinant SENP6 catalytic domain, aminoluciferin luminescence. inhibition, % at 10 µM. 330,000 tested, 1.8% active;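 active means inhibition above about 50% at the single tested dose, limit read from the data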
SENP8 conf – confirmation of human SENP8 protease inhibitors | shares compounds with SENP7 block | Recombinant SENP8, Z-RLRGG-aminoluciferin luminescence, 60 min | inhibition, % at 12.5 µM | 6,200 tested, 40% active;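 active means mean inhibition across replicates above about 50%, limit read from the data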
SENP6 conf – confirmation of human SENP6 protease inhibitors. 6,200 tested, 58% active. shares compounds with SENP7 block. recombinant SENP6, Z-RLRGG-aminoluciferin luminescence. inhibition, % at 12.5 µM. AID 488915
SENP7 confirm – human SENP7 inhibition, confirmed; shares compounds with SENP7 block; recombinant SENP7, Z-RLRGG-aminoluciferin luminescence, 40 min; inhibition, % at 12.5 µM; 6,200 tested, 69% active; AID 488917
Casp3 SENP sel – caspase-3 inhibition (SENP selectivity assay); shares compounds with SENP7 block; 6,200 tested, 60% active; purified caspase-3, Z-DEVD-aminoluciferin luminescence, 60 min; inhibition, % at 12.5 µM; AID 488918;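 active means mean inhibition above about 50%, limit read from the data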
SENP luc ctr – luminescence interference (SENP counter-screen); shares compounds with SENP7 block; Pre-incubated SENP8/Z-RLRGG-aminoluciferin, luciferase luminescence interference; inhibition, % at 12.5 µM; 6,200 tested, 39% active;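 active means mean inhibition above about 50% when retested at one dose, limit read from the data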
A number is an active result; i = inactive; nt = no result given.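 How the source made its calls, unless noted: active means mean inhibition above about 50% in the one-dose retest (limit read from the data); inactive means the rest.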

SMILES	SENP8 block-1	SENP1 inh	Platelet DG rel	SENP8 block-2	SENP7 block	SENP6 inh	SENP8 conf	SENP6 conf	SENP7 confirm	Casp3 SENP sel	SENP luc ctr
CCC(C(=O)Nc1ccc2c(c1)OCCO2)n1nnc2ccccc2c1=O (centres undefined)	i	i	i	i	i	i	nt	nt	nt	nt	nt
CCn1c(C)cc(C(=O)COC(=O)c2cccnc2SC)c1C	i	i	nt	i	i	i	nt	nt	nt	nt	nt
Cn1c(O)c(N=Nc2nc(-c3ccccc3)cs2)c2ccccc21	i	46	i	i	59	i	i	i	i	i	i
O=C(Nc1cccc(-c2nc3cccnc3s2)c1)C1c2ccccc2Oc2ccccc21	i	i	i	i	i	i	nt	nt	nt	nt	nt
COc1cc(S(=O)(=O)NCCCn2ccnc2)ccc1F	i	i	i	i	i	i	nt	nt	nt	nt	nt
CCCCCCOc1ccc(C(=O)O)cc1C#N	61.1	i	i	i	i	76.8	61.1	60.9	85.4	76.6	75.0
COc1cccc(C(=O)Nc2ccc3c(c2)C(=O)NC3=O)c1	51.3	i	i	i	55.5	58.0	i	i	i	i	i
COC(=O)C1=C(C)NC(C)=C(C(=O)OC)C1c1ccc2ccccc2n1	i	i	i	i	i	i	nt	nt	nt	nt	nt
Nc1c(C(=O)Nc2cccc(C(=O)O)c2)sc2nc3c(cc12)CCCC3	i	i	i	i	i	71	74	68	88	i	i
O=C(COC(=O)c1cccc(S(=O)(=O)N2CCc3ccccc3C2)c1)NCc1ccco1	i	i	i	i	i	i	nt	nt	nt	nt	nt
N/C(=N\OCC(=O)Nc1ccccc1)c1nonc1N	i	i	i	i	i	i	nt	nt	nt	nt	nt
CCOC(=O)c1nn(-c2ccc3c(c2)OCCO3)cc1O	i	i	i	i	i	i	nt	nt	nt	nt	nt
Fc1ccc(-n2nnc(-c3cccnc3Cl)n2)cc1	72	i	i	i	81	74	73	75	92	84	74
COc1ccc(N/C=C\C(=O)c2ccc3c(c2)OCO3)cc1	51	i	i	i	78	76	i	i	65	54	i
COc1ccc(N2CCN(C(=S)Nc3ccc(C)cc3C)CC2)cc1	i	i	i	i	i	i	nt	nt	nt	nt	nt
Cc1ccccc1C(=O)O/N=C(\N)c1ccccc1	93	i	60	i	100	95	97	98	102	98	96
COCCN1C(=O)c2ccc(C(=O)NCc3ccco3)cc2C1=O	i	i	i	i	i	i	nt	nt	nt	nt	nt
O=C(N/N=C/CCc1ccccc1)C1CCCCC1	i	i	i	i	i	i	nt	nt	nt	nt	nt
Cn1ccnc1C1CCCCN1Cc1nc(Cc2cccc(C(F)(F)F)c2)no1 (centres undefined)	i	i	i	i	i	i	nt	nt	nt	nt	nt
COC(=O)c1ccc2nc(-c3ccc4c(c3)OCO4)cn2c1	i	i	i	i	77.9	i	i	i	i	58.1	i
O=C(c1ccco1)N1CCN(c2ccnc3cc(Cl)ccc23)CC1	i	i	i	i	i	i	nt	nt	nt	nt	nt
O=C1OC(Nc2ccc3ncccc3c2)c2ccccc21 (centres undefined)	i	i	i	i	i	72	i	i	i	i	i
CCC(C(=O)Nc1cccnc1Cl)c1ccccc1 (centres undefined)	i	i	i	i	i	i	nt	nt	nt	nt	nt
Cc1nn2cc(-c3ccc(Cl)cc3)nc2s1	54	i	i	i	87	81	i	i	i	i	i
O=C(Nc1cccc(C(=O)N2CCCCC2)c1)C1CC1	nt	i	nt	i	nt	nt	nt	nt	nt	nt	nt
SMILES	SENP8 block-1	SENP1 inh	Platelet DG rel	SENP8 block-2	SENP7 block	SENP6 inh	SENP8 conf	SENP6 conf	SENP7 confirm	Casp3 SENP sel	SENP luc ctr
Cn1cc(/C=C/C(=O)c2ccccc2)c2ccccc21	63.4	i	i	i	78.8	69.4	i	73.7	88.7	i	i
CCCS(=O)(=O)c1cnc(C2COc3ccccc3O2)nc1N (centres undefined)	87	i	66	i	94	93	82	92	100	96	i
CCOC(=O)c1c(C)[nH]c(N=Nc2ccc(C)cc2)c1C	i	i	i	i	i	53	i	i	i	i	i
COc1cccc(C(=O)Nc2cccc(SC)c2)c1	55.5	i	i	i	75.3	78.9	72.5	72.1	90.3	64.9	70.3
O=C(N/N=C/C=C\c1ccccc1[N+](=O)[O-])c1cc(-c2ccc3ccccc3c2)n[nH]1	nt	i	i	i	nt	nt	nt	nt	nt	nt	nt
Cc1cccc(NC(=O)c2ccc(Cn3cc(C(F)(F)F)ccc3=O)cc2)c1	i	i	i	i	i	i	nt	nt	nt	nt	nt
N#CCC(=O)Nc1nc(-c2ccc3c(c2)OCCO3)cs1	81.7	i	i	i	60.5	89.4	52.9	67.4	88.8	67.8	i
COc1cccc(-c2ccc(SCc3ccccn3)nn2)c1	59	i	i	i	80	i	75	67	92	86	78
Cc1ccc(NC(=O)COC(=O)COc2cccc3c2OC(C)(C)C3)cc1S(=O)(=O)N1CCOCC1	i	i	i	i	i	i	nt	nt	nt	nt	nt
CCOc1ccc(S(=O)(=O)NCCCN2CCCC2=O)cc1	i	i	i	i	i	i	nt	nt	nt	nt	nt
Cn1c(SCc2ccccc2Cl)nc2ccccc21	75	i	i	i	67	86	i	77	95	67	66
Cc1cc(NC(=O)COC(=O)C2CC(=O)N(c3ccccc3)C2)no1 (centres undefined)	i	i	i	i	i	i	nt	nt	nt	nt	nt
O=C1c2ccccc2C(=O)N1CCOc1ccccc1	i	i	i	i	i	60	i	i	73	59	52
Cc1ccc(NC(=O)CSCC(=O)Nc2nnc(C3CC3)s2)cc1	i	i	nt	i	i	i	nt	nt	nt	nt	nt
CCOC(=O)c1ccc(N2NC(=O)/C(=C/c3ccc(OC(=O)c4ccco4)c(OC)c3)C2=O)cc1	i	nt	i	nt	i	i	nt	nt	nt	nt	nt
COc1cc(/C=N/N2CCOCC2)ccc1OC(=O)c1ccco1	i	i	i	i	70	60	60	57	88	67	77
COc1ccc(/C=C/C(=O)c2ccccc2)c(OC)c1	i	i	i	i	i	i	nt	nt	nt	nt	nt
O=C(Nc1ccccc1O)c1ccc([N+](=O)[O-])cc1	i	i	i	i	i	i	nt	nt	nt	nt	nt
CC(=O)c1ccc(NC(=O)c2noc3c2CCCCC3)cc1	i	i	i	i	i	i	nt	nt	nt	nt	nt
Cc1ccc(-c2nnc(SCc3ccccc3F)o2)cc1	i	i	i	i	58	67	61	70	87	i	i
CCCN=C1N(CC)C[C@@H]2[C@@H]3C(=O)N(Cc4ccccc4)C(=O)[C@@H]3[C@](Cc3ccccc3)(C(=O)OC)N12	nt	i	nt	i	i	nt	nt	nt	nt	nt	nt

Screening data (PubChem BioAssay)
